# The list is not random: actives were taken first. Their share in the collection is about 2.1%.
# Runt-CBFb FRET: blocks binding of human RUNX1 Runt domain to CBFb | 220,000 tested, 0.46% active | inhibition, % at 20 µM | Cerulean-Runt/Venus-CBFb FRET ratio 530/480, 1 h;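 active = inhibition over about 50% at 20 µM in the single-dose screen, limit read from the data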;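 note: 0% = DMSO wells and 100% = excess unlabeled CBFb competitor control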
#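 test system = Cerulean-tagged RUNX1 Runt domain (FRET donor) fusion protein | reagent = Venus-CBFb binding partner, 100 nM | incubation = protein complex preformed 1 h, compound exposure 1 h, room temperature, dark | detection = FRET fluorescence | read-out basis = loss of energy transfer signal | controls = 5 µM unlabeled CBFb as full-inhibition high control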
# Runt-SMMHC FRET: blocks binding of human RUNX1 Runt domain to CBFb-SMMHC | Cerulean-Runt/Venus-CBFb-SMMHC FRET ratio 530/480, 1 h | 220,000 tested, 0.74% active | inhibition, % at 20 µM | Q01196+Q13951;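 active = mean inhibition across duplicate retests at 20 µM reaching about 50%, limit read from the data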;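 note: 0% = DMSO wells and 100% = wells with excess untagged CBFb-SMMHC; inhibitors lower the FRET ratio by blocking Runt binding to CBFb-SMMHC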
# KLK7 zymogen act: activates the human kallikrein-7 zymogen; P49862; purified proKLK7, EDANS-DABCYL substrate fluorescence; 100% is mature enzyme control, 0% vehicle; activation, % at 7 µM; 370,000 tested, 0.9% active;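 active = activation above the mean of all tested compounds plus 3 SD, computed per campaign excluding outliers beyond control limits, cut at about 13% in these data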
# Target sequence (P49862 whole entry, looked up): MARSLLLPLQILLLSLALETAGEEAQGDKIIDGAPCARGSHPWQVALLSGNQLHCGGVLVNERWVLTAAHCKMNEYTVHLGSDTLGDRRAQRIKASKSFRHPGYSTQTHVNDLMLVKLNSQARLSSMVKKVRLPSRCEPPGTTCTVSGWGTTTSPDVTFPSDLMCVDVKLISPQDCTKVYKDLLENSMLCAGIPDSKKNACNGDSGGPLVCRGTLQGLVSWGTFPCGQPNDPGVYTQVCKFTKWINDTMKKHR
# MEX-5 binding: C. elegans MEX-5 TCR-2 RNA binding activity; 300,000 tested, 0.38% active; MEX-5/FITC-TCR2 RNA binding, fluorescence polarization; hits give low values; Q9XUB2; activity score (negative = inhibition of binding), % at 10 µM;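 active = inhibition past about -25% in most replicates, and total fluorescence under double the plate's negative control median, limit read from the data; inconclusive = replicates evenly split on the limit, or fluorescence at least double controls; inactive = too little inhibition in most replicates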;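 note: 0% = DMSO and -100% = 5 µM competing unlabeled TCR2 RNA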
# Target sequence (Q9XUB2 whole entry, looked up): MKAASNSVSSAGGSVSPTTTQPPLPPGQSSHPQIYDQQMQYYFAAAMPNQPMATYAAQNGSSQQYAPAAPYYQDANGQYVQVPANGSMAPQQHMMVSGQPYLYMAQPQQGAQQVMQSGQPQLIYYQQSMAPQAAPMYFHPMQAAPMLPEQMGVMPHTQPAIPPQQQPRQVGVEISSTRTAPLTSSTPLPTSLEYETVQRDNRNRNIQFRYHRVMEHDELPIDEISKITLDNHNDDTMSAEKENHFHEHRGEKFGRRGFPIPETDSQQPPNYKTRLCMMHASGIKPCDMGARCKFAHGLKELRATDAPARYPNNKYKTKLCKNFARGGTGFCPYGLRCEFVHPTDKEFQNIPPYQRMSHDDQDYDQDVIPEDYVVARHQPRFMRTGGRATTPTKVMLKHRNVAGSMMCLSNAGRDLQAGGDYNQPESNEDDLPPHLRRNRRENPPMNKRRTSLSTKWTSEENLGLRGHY
# RanGTP-Imp inh: inhibitors of RanGTP-importin-beta interaction, primary screen, biochemical, FRET, CFP-Ran, YFP-importin-beta, homogeneous | inhibition, % (no concentration beside the values) | AID 2216 | 300,000 tested, 1.1% active | cell-free CFP-Ran/YFP-importin-beta FRET ratio;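 active = more than half of the replicate wells show a fall in the fluorescence ratio signal beyond about 16%, limit read from the data, passing the limit was not always enough; inconclusive = exactly half of the replicate wells pass the set limit; inactive = fewer than half of replicates pass the limit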;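 note: 0% = DMSO wells and 100% = Ran loaded with GDP instead of GTP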
# KLK7 act conf: confirmation of human kallikrein-7 zymogen activators. shares compounds with KLK7 zymogen act. purified proKLK7, EDANS-DABCYL substrate fluorescence; scaled: vehicle 0, mature enzyme 100. activation, % at 7 µM. 3,200 tested, 68% active. AID 686949;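 active = activation, as change over the incubation, above the mean of all tested compounds plus 3 SD, cut at about 13% in these data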
# EDANS-DABCYL int: optically interferes with EDANS-DABCYL signal, flagging KLK7 hits; 3,200 tested, 80% active; EDANS-DABCYL substrate fluorescence interference, no enzyme, 4 h; solvent 0%, active enzyme control 100%; activation, % at 7 µM; shares compounds with KLK7 zymogen act;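 active = activation above the all-compound mean plus 3 SD, ignoring values outside control-based bounds, cut at about 4.8% in these data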;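 note: value is the 4 h activation minus the activation read at time zero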
# K7 EDANS ctr: EDANS fluorescence interference in dose response, no enzyme. shares compounds with KLK7 zymogen act. EDANS-DABCYL peptide fluorescence interference. EC50, µM. 250 tested, 20% active. AID 720493;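 active = compounds that raise the fluorescence signal in this interference counterscreen, with EC50 at or below 10 µM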;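 note: intact quenched peptide substrate alone read at 355 nm excitation and 520 nm emission; signal is fluorescence gain from T0 to T4 after four hours at room temperature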
# * hit, by the source's call; i = inactive; ? = inconclusive; . = no result given.
SMILES,Runt-CBFb FRET,Runt-SMMHC FRET,KLK7 zymogen act,MEX-5 binding,RanGTP-Imp inh,KLK7 act conf,EDANS-DABCYL int,others
C[C@H](O)[C@@H]1C(=O)N2CCc3c([nH]c4ccccc34)[C@@H]2C[C@@H]1N(C)C(=O)Nc1ccc(Br)cc1,.,.,37.3*,.,.,2.1,3.8,
COc1ccc([C@@H]2[C@H]3CN(C(C)=O)CC=C3C(C#N)=C(N)C2(C#N)C#N)c2ccccc12,4.5,11.2,2.0,5.3,4.0,.,.,
Nc1c(C(=O)OCC(=O)Nc2ccc(Cl)cc2[N+](=O)[O-])[nH]c(=O)[nH]c1=O,-1.0,3.0,13.5*,1.7,-2.0,136.3*,137.4*,
CCC(=O)N1CCc2cc(-c3csc(NC(=O)c4ccco4)n3)ccc21,.,.,97.8*,-5.1,5.7,22.3*,16.4*,K7 EDANS ctr=i
O=C(CSc1nc2ccccc2c(=O)n1Cc1ccco1)NCc1ccccc1,.,.,0.1,0.0,0.5,.,.,
O=S(=O)(c1ccc(F)cc1F)N1CCN(CCO)CC1,.,.,0.1,.,.,.,.,
O=C(Nc1ccc(Cl)cc1)c1csc([C@@H]2O[C@H](CO)[C@@H](O)[C@H]2O)n1,.,.,-0.3,.,.,.,.,
CC(C)C1NC(C(=O)O)Cc2c1[nH]c1ccccc21 (centres undefined),.,.,30.1*,-0.2,7.6,55.5*,48.6*,
COc1ccc(/C=N/NC(=O)c2cc3c(ccc4ccccc43)o2)cc1OC,.,.,42.7*,.,.,58.2*,4.5*,K7 EDANS ctr=>69.5
COc1ccc2nc(N3CCC(O)CC3)c(C#N)cc2c1,41.9,75.1*,15.9*,-16.4,50.8*,60.6*,71.9*,
O=C(Nc1ccc(F)cc1)Nc1c(-c2ccc(F)cc2)nc2ncccn12,.,.,14.7*,.,.,4.6,5.1*,
COc1ccccc1/C=C/C(=O)NCC(=O)N/N=C(\CCC(=O)O)c1ccccc1,1.6,-2.3,-0.3,-1.2,4.4,.,.,
Cc1cccn2c(=O)c3cc(S(=O)(=O)c4ccccc4)c(=N)n(Cc4ccc(F)cc4)c3nc12,.,.,-0.3,-2.2,-1.9,.,.,
CC[C@@H]1C(c2ccccc2)=NN(c2ccc(Br)cc2)[C@H]1C(=O)N1CCOC1=O,.,.,27.5*,.,.,1.9,1.3,
Cc1ccc(N(C)S(=O)(=O)c2cccc(C(=O)OCC(=O)N3CCCC(C)C3)c2)cc1 (centres undefined),.,.,0.5,.,.,.,.,
COc1cc(-n2c(C)nc3cc(C(=O)N4CC(C)CC(C)C4)ccc32)cc(OC)c1OC (centres undefined),.,.,-0.1,.,.,.,.,
Cc1oc2c(CN3CCCC3)c(O)ccc2c(=O)c1-c1ccc(Br)cc1,-1.2,-0.8,14.9*,0.8,6.8,34.8*,29.6*,K7 EDANS ctr=>69.5
COc1ccc(CNC(=O)C2Cc3cc(S(=O)(=O)N4CCCC4)ccc3N2C(C)=O)c(OC)c1 (centres undefined),.,.,0.5,1.9,4.5,.,.,
CCN1CCCSC1=S,.,.,0.5,.,.,.,.,
Cc1nn(CCC(=O)NNC(=O)Nc2ccc(F)cc2)c(C)c1[N+](=O)[O-],.,.,-0.2,.,.,.,.,
Clc1ccc(NN(Cc2ccncc2)c2ccc(Cl)cc2)cc1,.,.,-0.5,.,.,.,.,
Nc1cccc2c1C(=O)N(CCOc1ccccc1F)C2=O,.,.,47.0*,-11.8,42.0*,72.3*,78.1*,
O=C(CN1CCCC1)Nc1ccc(-c2nc3cc(NC(=O)CN4CCCC4)ccc3o2)cc1,-0.5,5.0,58.2*,-0.1,-2.3,-19.5,-27.1,
CN(C(=O)C1CCOC1)c1nnc(-c2cnccn2)s1 (centres undefined),-1.5,-5.6,28.6*,-0.9,-5.2,26.0*,25.9*,
N#Cc1ccc(/C=C2\CC3(OC(=O)C4CCCCC4)CCCN2C3)cc1 (centres undefined),.,.,0.3,.,.,.,.,
SMILES,Runt-CBFb FRET,Runt-SMMHC FRET,KLK7 zymogen act,MEX-5 binding,RanGTP-Imp inh,KLK7 act conf,EDANS-DABCYL int,others
CC(C)N(C(=O)COC(=O)c1cc(Cl)cc(Cl)c1N)C(C)C,3.0,0.2,-0.1,1.2,3.8,.,.,
O=C1CC(O)(C(F)F)Oc2ccc3ccccc3c21 (centres undefined),5.6,2.1,46.9*,3.4,0.3,1.6,2.5,
COC(=O)[C@]12C[C@H](CC(=O)N3CCSCC3)C(=O)N(Cc3cccc4ccccc34)C1=C[C@H](C1CCCC1)O[C@@H]2C,.,.,1.0,.,.,.,.,
O=C(c1cc(-c2ccco2)nc2ccccc12)N1CCCC(C(F)(F)F)C1 (centres undefined),.,.,47.7*,.,.,66.5*,66.5*,
O=C(NCCc1ccccc1)c1ccc2c(c1)S(=O)(=O)c1ccccc1C2=O,.,.,0.8,-2.1,-3.9,.,.,
C[C@H](O)[C@@H]1C(=O)N2CCc3c([nH]c4ccccc34)[C@@H]2C[C@@H]1N(C)C(=O)Nc1cc(Cl)cc(Cl)c1,.,.,19.0*,.,.,6.4,6.1*,
CN(Cc1ccccc1)C(=O)c1cccc(NC(=O)Cc2ccc(NC(=O)C3CCCN(C(=O)C4CC4)C3)cc2)c1 (centres undefined),.,.,0.2,.,.,.,.,
O=C(Nc1ccccc1)Nc1nc2ncccn2c1-c1ccc(F)cc1,.,.,5.6,.,.,.,.,
CNC(=S)NNC(=O)c1sc(-c2cc(C)on2)nc1C,4.6,-0.9,21.0*,0.8,-3.1,33.5*,37.3*,
COC1=CC(=O)c2nc(Cl)ccc2C1=O,.,.,92.2*,.,.,161.0*,160.8*,
CC1(c2ccc(Cl)cc2Cl)NC(=O)N(CC(=O)NCCC2=CCCCC2)C1=O (centres undefined),.,.,-0.2,.,.,.,.,
OCc1ccc(-c2cncc3nccn23)cc1,.,.,22.6*,.,.,26.8*,26.9*,
COC(=O)[C@]12C[C@H](CC(=O)N3CCOCC3)C(=O)N(CCc3ccc(OC)c(OC)c3)C1=C[C@H](C(C)C)O[C@@H]2C1CC1,.,.,0.0,.,.,.,.,
Cc1ccc(N2CC(c3nc4ccccc4n3C)CC2=O)cc1 (centres undefined),0.3,0.1,-0.2,-1.1,4.3,.,.,
COc1ccc(C2C3=C(CCCC3=O)Nc3nc(C(F)(F)F)nn32)c(OC)c1OC (centres undefined),0.0,-7.5,22.9*,1.9,4.7,38.1*,35.7*,
O=C(CCCCCn1c(=S)[nH]c2ccc(N3CCOCC3)cc2c1=O)NCc1cccc(Cl)c1,-9.0,-7.8,16.5*,-1.2,1.5,-32.2,-38.4,
Cc1cc(=O)oc2cc(NC(=O)c3ccccc3Cl)ccc12,.,.,12.8*,-3.3,6.0,12.5,12.4*,
O=Cc1c(N2CCN(c3ccccc3)CC2)nc2ccccn2c1=O,-1.0,-0.9,-0.1,-3.1,-3.4,.,.,
Nc1ccc(-c2nc3ncccc3o2)cc1,.,.,38.5*,-1.3,1.9,58.0*,71.2*,
COc1ccc(OC)c(/C=C/C(=O)OCC(=O)Nc2cccc(C(C)=O)c2)c1,-2.9,2.7,7.1,-0.6,-0.9,.,.,
COc1ccc2nc3cc(Cl)ccc3c(Nc3ccc(O)c(CN4CCN(C)CC4)c3)c2c1,.,.,22.4*,.,.,32.2*,22.4*,K7 EDANS ctr=>69.5

# Source: PubChem BioAssay (several laboratories)
